From ChEMBL document CHEMBL2331121, “Design, synthesis, and pharmacological characterization of N- and O-substituted 5,6,7,8-tetrahydro-4H-isoxazolo[4,5-d]azepin-3-ol analogues: novel 5-HT(2A)/5-HT(2C) receptor agonists with pro-cognitive properties” (J Med Chem, 2013)
Active and inactive are the calls of the source. The calls are words filed in the database; no cut-off is given here.

Columns and labels:
[1] = target: T1, 5-hydroxytryptamine receptor 2C (Rattus norvegicus) (UniProt P08909); experiment: Displacement of [125I]-N-(p-I-Bn)-THAZ from 5HT2C receptor in rat midbrain membrane after 1 hr by scintillation counting analysis; assay type: cell membranes
T1 sequence (whole entry): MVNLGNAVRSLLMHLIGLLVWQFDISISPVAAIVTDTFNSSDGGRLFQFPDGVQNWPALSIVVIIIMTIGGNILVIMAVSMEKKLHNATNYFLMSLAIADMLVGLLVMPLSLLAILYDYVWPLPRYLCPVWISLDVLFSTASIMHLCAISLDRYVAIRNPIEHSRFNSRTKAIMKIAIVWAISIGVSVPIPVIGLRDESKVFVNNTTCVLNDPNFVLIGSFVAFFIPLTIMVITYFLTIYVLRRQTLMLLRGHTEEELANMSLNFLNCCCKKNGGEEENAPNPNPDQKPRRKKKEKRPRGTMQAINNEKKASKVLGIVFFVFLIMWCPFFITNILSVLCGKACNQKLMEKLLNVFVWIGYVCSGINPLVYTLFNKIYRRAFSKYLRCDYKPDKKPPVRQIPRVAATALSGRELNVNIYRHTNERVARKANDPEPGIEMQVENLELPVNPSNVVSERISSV

[2] = target: T1, 5-hydroxytryptamine receptor 2C (Rattus norvegicus); experiment: (§1) Displacement of [125I]-N-(p-I-Bn)-THAZ from 5HT2C receptor in rat cerebral cortex membrane after 1 hr by scintillation counting analysis; assay type: cell membranes
[3] = target: T2, 5-hydroxytryptamine receptor 2C (Rattus norvegicus, UniProt P08909); experiment: as §1; assay type: cell membranes
T2 sequence (P08909 whole entry): T1 sequence (whole entry)

[4] = target: T1, 5-hydroxytryptamine receptor 2C (Rattus norvegicus); experiment: Displacement of [125I]-N-(p-I-Bn)-THAZ from 5HT2C receptor in rat hippocampal membrane after 1 hr by scintillation counting analysis; assay type: cell membranes; conditions: Hippocampus
[5] = target: T1, 5-hydroxytryptamine receptor 2C (Rattus norvegicus); experiment: Displacement of [125I]-N-(p-I-Bn)-THAZ from 5HT2C receptor in rat cerebellum membrane after 1 hr by scintillation counting analysis; assay type: cell membranes
[6] = target: T3, 5-hydroxytryptamine receptor 2C (Homo sapiens, UniProt P28335); experiment: Displacement of [3H]mesulergine from human 5HT2C receptor expressed in tsA201 cell membranes after 1 hr by scintillation counting analysis
T3 sequence (P28335 whole entry): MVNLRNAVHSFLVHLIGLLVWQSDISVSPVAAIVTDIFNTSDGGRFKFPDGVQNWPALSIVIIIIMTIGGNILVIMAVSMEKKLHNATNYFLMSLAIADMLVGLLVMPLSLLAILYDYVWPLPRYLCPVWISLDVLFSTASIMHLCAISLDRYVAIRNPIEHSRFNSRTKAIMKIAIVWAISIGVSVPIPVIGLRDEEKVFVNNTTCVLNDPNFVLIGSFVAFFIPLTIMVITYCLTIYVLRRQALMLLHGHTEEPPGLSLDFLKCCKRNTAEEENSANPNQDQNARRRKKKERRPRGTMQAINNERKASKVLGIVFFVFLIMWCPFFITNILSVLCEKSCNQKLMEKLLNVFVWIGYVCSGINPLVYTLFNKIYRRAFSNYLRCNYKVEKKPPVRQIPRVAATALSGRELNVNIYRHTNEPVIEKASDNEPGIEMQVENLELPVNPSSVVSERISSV

[7] = target: T4, 5-hydroxytryptamine receptor 2C (Homo sapiens) (UniProt P28335); experiment: Agonist activity at human 5HT2C receptor expressed in HEK293 cells assessed as accumulation of IP1 incubated for 1 hr at 37 degC followed by 15 mins at RT by TR-FRET assay relative to 5HT; assay type: functional, cell-based
T4 sequence (whole entry): T3 sequence (P28335 whole entry)
Outline: (§2)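 Polyclonal HEK293 lines stably expressing human 5-HT2A (variant 1) or 5-HT2C (INI isoform), detached and suspended at 1 × 10⁷ cells/mL in HBSS with 20 mM HEPES, 1 mM CaCl₂, 1 mM MgCl₂, pH 7.4. Ligands in buffer with 40 mM LiCl. Incubated 1 h at 37 °C, then 15 min RT. IP1 read by HTRF 665/615 ratio. Triplicate, at least four times.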

[8] = target: T5, 5-hydroxytryptamine receptor 2A (Homo sapiens, UniProt P28223); experiment: Agonist activity at human 5HT2A receptor expressed in HEK293 cells assessed as accumulation of IP1 incubated for 1 hr at 37 degC followed by 15 mins at RT by TR-FRET assay relative to 5HT; assay type: functional, cell-based; outline: as §2
[9] = target: T4, 5-hydroxytryptamine receptor 2C (Homo sapiens); experiment: Agonist activity at human 5HT2C receptor expressed in HEK293 cells assessed as induction of intracellular calcium release by fluorescence assay relative to 5HT; assay type: functional, cell-based
Outline: (§3)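 Stable polyclonal 5-HT2A or 5-HT2C HEK293 cells seeded on poly-D-lysine plates (6 × 10⁴ cells/well). Next day loaded with Fluo-4/AM for 1 h at 37 °C in HBSS/20 mM HEPES/1 mM CaCl₂/1 mM MgCl₂/2.5 mM probenecid, pH 7.4. Fluorescence (485 ex/525 em) recorded before and up to 90 s after agonist. Response relative to 5-HT on the same plate. Duplicate, at least three times.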

[10] = target: T5, 5-hydroxytryptamine receptor 2A; experiment: Agonist activity at human 5HT2A receptor expressed in HEK293 cells assessed as induction of intracellular calcium release by fluorescence assay relative to 5HT; assay type: functional, cell-based; outline: as §3
[11] = target: T5, 5-hydroxytryptamine receptor 2A; experiment: biochemical; assay type: cell-based, tsA201; conditions: read-out: Ki
[12] = target: T5, 5-hydroxytryptamine receptor 2A; experiment: Agonist activity at human 5HT2A receptor expressed in HEK293 cells assessed as accumulation of IP1 incubated for 1 hr at 37 degC followed by 15 mins at RT by TR-FRET assay; assay type: functional, cell-based
[13] = target: T3, 5-hydroxytryptamine receptor 2C; experiment: Agonist activity at human 5HT2C receptor expressed in HEK293 cells assessed as accumulation of IP1 incubated for 1 hr at 37 degC followed by 15 mins at RT by TR-FRET assay; assay type: functional, cell-based
[14] = target: T3, 5-hydroxytryptamine receptor 2C; experiment: Agonist activity at human 5HT2C receptor expressed in HEK293 cells assessed as induction of intracellular calcium release measured for 90 secs by fluorescence assay; assay type: functional, cell-based; conditions: read-out: EC50
[15] = target: T5, 5-hydroxytryptamine receptor 2A; experiment: Agonist activity at human 5HT2A receptor expressed in HEK293 cells assessed as induction of intracellular calcium release measured for 90 secs by fluorescence assay; assay type: functional, cell-based; conditions: read-out: EC50
[16] = target: T1, 5-hydroxytryptamine receptor 2C (Rattus norvegicus); experiment: Displacement of [125I]-N-(p-I-Bn)-THAZ from 5HT2C in rat cerebral cortex membrane up to 50 uM after 1 hr by scintillation counting analysis; assay type: cell membranes
[17] = target: T1, 5-hydroxytryptamine receptor 2C (Rattus norvegicus); experiment: Displacement of [125I]-N-(p-I-Bn)-THAZ from 5HT2C in rat cerebral cortex membrane at 300 uM after 1 hr by scintillation counting analysis; assay type: cell membranes
[18] = target: T5, 5-hydroxytryptamine receptor 2A; experiment: Agonist activity at human 5HT2A receptor expressed in HEK293 cells assessed as induction of intracellular calcium release up to 1000 uM measured up to 90 secs by fluorescence assay; assay type: functional, cell-based; outline: as §3
[19] = target: T4, 5-hydroxytryptamine receptor 2C (Homo sapiens); experiment: Agonist activity at human 5HT2C receptor expressed in HEK293 cells assessed as induction of intracellular calcium release up to 1000 uM measured up to 90 secs by fluorescence assay; assay type: functional, cell-based; outline: as §3
[20] = target: T4, 5-hydroxytryptamine receptor 2C (Homo sapiens); experiment: Agonist activity at human 5HT2C receptor expressed in HEK293 cells assessed as induction of intracellular calcium release at 100 to 1000 uM by fluorescence assay; assay type: functional, cell-based
Outline: (§4)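 Stable polyclonal h5-HT2A or h5-HT2C HEK293 cells plated on poly-D-lysine wells, loaded next day with Fluo-4/AM for 1 h at 37 °C. Buffer was HBSS with 20 mM HEPES, 1 mM CaCl₂, 1 mM MgCl₂, 2.5 mM probenecid, pH 7.4. Fluorescence read at 485/525 nm before and up to 90 s after agonist addition. Responses normalised to 5-HT on the same plate. Duplicate, 4−10 experiments.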

[21] = target: T5, 5-hydroxytryptamine receptor 2A; experiment: Agonist activity at human 5HT2A receptor expressed in HEK293 cells assessed as induction of intracellular calcium release at 100 to 1000 uM by fluorescence assay; assay type: functional, cell-based; outline: as §4
[22] = target: T3, 5-hydroxytryptamine receptor 2C; experiment: Antagonist activity at human 5HT2C receptor expressed in HEK293 cells assessed as inhibition of 5HT-induced intracellular calcium release measured for 90 secs by fluorescence assay; assay type: functional, cell-based
[23] = target: T5, 5-hydroxytryptamine receptor 2A; assay type: functional, cell-based, HEK293; conditions: read-out: pKi (converted)

T5 sequence (P28223 whole entry): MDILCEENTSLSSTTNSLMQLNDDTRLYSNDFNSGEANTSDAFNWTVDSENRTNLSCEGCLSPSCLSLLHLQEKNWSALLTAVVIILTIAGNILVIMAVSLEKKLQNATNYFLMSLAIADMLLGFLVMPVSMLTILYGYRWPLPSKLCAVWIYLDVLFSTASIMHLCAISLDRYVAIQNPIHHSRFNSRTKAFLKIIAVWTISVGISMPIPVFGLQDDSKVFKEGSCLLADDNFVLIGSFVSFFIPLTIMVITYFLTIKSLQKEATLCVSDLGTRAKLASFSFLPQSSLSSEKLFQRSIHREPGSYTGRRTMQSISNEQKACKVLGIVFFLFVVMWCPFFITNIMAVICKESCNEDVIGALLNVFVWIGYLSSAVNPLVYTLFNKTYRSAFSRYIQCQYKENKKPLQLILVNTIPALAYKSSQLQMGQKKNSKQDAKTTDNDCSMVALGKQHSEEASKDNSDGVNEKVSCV

`O=c1c2c(on1Cc1ccc(I)cc1)CCNCC2` was tested, and the Activity [1] was “inactive”, the Activity [2] was “Dose-dependent effect” and the Ki [3] was 10.2 nM. The Activity [4] was “inactive”, the Activity [5] was “inactive” and the Ki [6] was 310 nM.
Compound `Clc1cccc(COc2cncc(N3CCNCC3)n2)c1` has an Emax [7] of 109%, an Emax [8] of 90% and an Emax [9] of 103%. The Emax [10] was 88%, the Ki [6] was 9.3 nM and the Ki [11] was 81 nM. It also gave an EC50 [12] of 140 nM, an EC50 [13] of 8.1 nM and an EC50 [14] of 1.9 nM. The EC50 [15] was 76 nM.
In the case of `CN1CCN2c3ccccc3Cc3ccccc3C2C1` (stereo unspecified), the Activity [16] is reported as “inactive”, the Activity [1] is reported as “inactive” and the Activity [4] is reported as “inactive”. For the same compound, the Activity [5] was “inactive”.
In the case of `NCCc1ccc(O)c(O)c1`, the Activity [17] is reported as “inactive”.
For `COc1noc2c1CCNCC2`, the Emax [9] was 80%, the Ki [6] was 300000 nM and the Ki [11] was 300000 nM. The Activity [18] was “Active” and the EC50 [14] was 12000 nM.
`COc1noc2c1CNCC2` was tested, and the Activity [19] was “Active” and the Activity [18] was “Active”.
In the case of `NC[C@H](O)c1ccc(O)c(O)c1`, the Activity [17] is reported as “inactive”.
`c1ccc(COc2noc3c2CNCC3)cc1` was tested, and the Activity [20] was “Active” and the Activity [21] was “Active”.
Work on `OC(c1ccccc1)C1CCN(CCc2ccccc2)CC1` (stereo unspecified) [GLEMANSERIN] yielded a Ki [22] of 10000 nM and a Ki [23] of 2.45 nM.
With `NCCc1c[nH]c2ccc(O)cc12` the Activity [16] was “inactive”, the Activity [1] was “inactive” and the Activity [4] was “inactive”. The Activity [5] was “inactive”.
With `CCCn1oc2c(c1=O)CCNCC2` the Ki [6] was 100000 nM, the Ki [11] was 100000 nM and the Activity [19] was “Active”. The Activity [18] was “Active”.
